The source made the active and inactive calls. The rule behind the calls is not given here.
molecular target: T1, Tyrosine-protein phosphatase non-receptor type 1 (Homo sapiens, UniProt P18031); test: Inhibition of human recombinant PTP1B assessed as inhibition of para-nitrophenyl phosphate to para-nitrophenol conversion by spectrophotometry
T1 sequence (P18031 whole entry): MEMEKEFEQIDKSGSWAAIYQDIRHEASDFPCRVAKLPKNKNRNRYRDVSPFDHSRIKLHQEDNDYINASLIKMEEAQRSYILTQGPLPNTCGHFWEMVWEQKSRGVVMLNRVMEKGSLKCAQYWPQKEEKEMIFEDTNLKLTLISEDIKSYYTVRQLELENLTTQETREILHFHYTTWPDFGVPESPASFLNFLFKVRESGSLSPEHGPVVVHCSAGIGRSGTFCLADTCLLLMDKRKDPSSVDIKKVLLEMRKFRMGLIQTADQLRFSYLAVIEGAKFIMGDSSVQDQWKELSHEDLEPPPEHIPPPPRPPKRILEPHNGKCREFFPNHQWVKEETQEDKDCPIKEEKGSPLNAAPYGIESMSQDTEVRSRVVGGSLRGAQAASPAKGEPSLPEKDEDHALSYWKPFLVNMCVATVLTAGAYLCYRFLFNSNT
Summary of the method: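 Recombinant human GST-PTP1B, from E. coli BL21 pellets purified on a GST bead column, converts pNPP to p-nitrophenol, measured at 405 nm. Compounds were dissolved in 100% DMSO and tested over a dose series. IC50 came from a sigmoidal dose-response curve with variable slope. BPV(phen) served as the reference.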

| Structure (SMILES) | IC50 |
| --- | --- |
| COc1ccc(-c2ccc(Cn3ccc4c3C(=O)NCC/C4=N\Nc3ccccn3)cc2)cc1 | 14.9 µM |
| COc1ccc(-c2ccc(Cn3c4c(c5ccccc53)C(=O)CCNC4=O)cc2)cc1 | 13.9 µM |
| CCCCOc1ccc(-c2ccc(Cn3ccc4c3C(=O)NCCC4=O)cc2)cc1 | 16.4 µM |

molecular target: T2, Tyrosine-protein phosphatase non-receptor type 1 (Homo sapiens) (UniProt P18031); test: Inhibition of human recombinant PTP1B assessed as inhibition of para-nitrophenyl phosphate to para-nitrophenol conversion at 100 uM by spectrophotometry
T2 sequence (whole entry): T1 sequence (P18031 whole entry)
Summary of the method: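 GST-tagged human PTP1B, expressed in E. coli BL21 and purified on GST beads, hydrolyses pNPP to p-nitrophenol, read as absorbance at 405 nm. Compounds were dissolved in 100% DMSO, and the inhibitory rate was recorded. BPV(phen) served as the reference.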

| Structure (SMILES) | inhibition |
| --- | --- |
| O=C1NCCC(O)c2ccn(Cc3ccc(-c4ccccc4)cc3)c21 (centres undefined) | inactive |
| CCc1ccc(-n2ccc3c2C(=O)NCCC3=O)cc1 | inactive |
| NC(=O)c1ccccc1-c1ccc(Cn2ccc3c2C(=O)NCCC3=O)cc1 | inactive |
| CCCOc1ccc(-c2ccc(Cn3ccc4c3C(=O)NCCC4=O)cc2)cc1 | Active |
| COc1ccc(-c2ccc(Cn3ccc4c3C(=O)NCC/C4=N\Nc3ccccn3)cc2)cc1 | Active |
| COc1ccc(-c2ccc(Cn3c4c(c5ccccc53)C(=O)CCNC4=O)cc2)cc1 | Active |
| O=C1CCNC(=O)c2c1ccn2Cc1ccc(-c2ccc(O)cc2)cc1 | Active |
| O=C1CCNC(=O)c2c1ccn2Cc1ccccc1 | inactive |
| O=C1CCNC(=O)c2[nH]ccc21 | Active |
| O=C1CCNC(=O)c2c1ccn2-c1ccccc1 | inactive |
| N#Cc1ccccc1-c1ccc(Cn2ccc3c2C(=O)NCCC3=O)cc1 | inactive |
| COc1ccc(-c2ccc(Cn3ccc4c3C(=O)NCCC4=O)cc2)cc1 | Active |
| COc1ccc(-n2ccc3c2C(=O)NCCC3=O)cc1 | inactive |
| O=C1CCNC(=O)c2c1ccn2-c1ccc(C(F)(F)F)cc1 | inactive |
| O=C1CCNC(=O)c2c1ccn2Cc1ccc(-c2cccc(O)c2)cc1 | inactive |
| O=C1CCNC(=O)c2c1ccn2-c1ccc(-c2ccccc2)cc1 | inactive |
| CCCCOc1ccc(-c2ccc(Cn3ccc4c3C(=O)NCCC4=O)cc2)cc1 | Active |
| Nc1cccc(-c2ccc(Cn3ccc4c3C(=O)NCCC4=O)cc2)c1 | inactive |
| O=C1CCN(Cc2ccccc2)C(=O)c2c1ccn2Cc1ccccc1 | inactive |
| Cc1ccc(-c2ccc(Cn3ccc4c3C(=O)NCCC4=O)cc2)cc1 | Active |
| CC(=O)c1ccc(-n2ccc3c2C(=O)NCCC3=O)cc1 | inactive |
| COc1ccc(-c2ccc(Cn3ccc4c3C(=O)N(C)CCC4=O)cc2)cc1 | Active |
| O=C1c2c(ccn2Cc2ccccc2)/C(=N/O)CCN1Cc1ccccc1 | inactive |
| O=C1NCCC(O)c2ccn(Cc3ccccc3)c21 (centres undefined) | inactive |
| O=C1NCC=Cc2ccn(Cc3ccccc3)c21 | inactive |
| O=C1CCNC(=O)c2c1ccn2Cc1ccc(-c2ccccc2)cc1 | inactive |
